This note sets out measurements from ChEMBL document CHEMBL2311344, “Development of an in vivo active, dual EP1 and EP3 selective antagonist based on a novel acyl sulfonamide bioisostere” (Bioorg Med Chem Lett, 2013).

Bounds are passed on as bounds.

Chain of Prostaglandin E2 receptor EP2 subtype (Q62053 whole entry): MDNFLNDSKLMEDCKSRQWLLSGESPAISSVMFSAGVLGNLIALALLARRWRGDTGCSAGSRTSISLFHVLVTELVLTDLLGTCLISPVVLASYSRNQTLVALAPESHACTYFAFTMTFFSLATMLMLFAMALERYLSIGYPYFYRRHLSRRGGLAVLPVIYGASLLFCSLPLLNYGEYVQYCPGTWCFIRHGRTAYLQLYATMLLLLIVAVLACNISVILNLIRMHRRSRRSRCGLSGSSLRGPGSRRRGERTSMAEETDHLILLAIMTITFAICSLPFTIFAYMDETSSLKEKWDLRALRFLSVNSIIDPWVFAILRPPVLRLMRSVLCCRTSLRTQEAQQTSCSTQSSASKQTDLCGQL

The target of the first experiment is T1, Thromboxane A2 receptor (Mus musculus, UniProt P30987).
T1 sequence (P30987 whole entry): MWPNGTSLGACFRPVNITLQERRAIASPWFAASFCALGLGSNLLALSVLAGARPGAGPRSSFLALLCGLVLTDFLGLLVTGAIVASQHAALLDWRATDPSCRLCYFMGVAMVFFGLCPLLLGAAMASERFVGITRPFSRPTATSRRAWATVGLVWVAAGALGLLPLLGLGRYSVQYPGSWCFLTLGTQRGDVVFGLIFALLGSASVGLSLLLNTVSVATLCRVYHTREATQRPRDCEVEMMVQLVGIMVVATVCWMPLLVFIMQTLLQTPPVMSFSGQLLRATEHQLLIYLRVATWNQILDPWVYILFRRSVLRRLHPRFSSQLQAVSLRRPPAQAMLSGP
Kind of experiment: Antagonist activity at mouse TP receptor.
Settings: not given
The procedure, abridged:
(§1)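 Affinity at mouse EP2, EP3 and EP4 is given as pKI. Signalling through mouse TP is given as pIC50. Mean ± SEM of at least three independent experiments, each run in triplicate.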
On to `CC(C)(C)NC(=O)c1cccc(Cc2cc(Cl)ccc2OCc2ccc(Cl)cc2F)n1`, for which the pIC50 (in general, the negative decadic logarithm of the IC50, by convention in mol/L) is under 6.

`CCC(C)NC(=O)c1cccc(Cc2cc(Cl)ccc2OCc2ccc(Cl)cc2F)n1` (stereo unspecified) yielded a pIC50 of under 6.

Turning to `CCN(CC)C(=O)c1cccc(Cc2cc(Cl)ccc2OCc2ccc(Cl)cc2F)n1`, the negative logarithm of the IC50 (pIC50) is under 6.

`O=C(NC1CCC1)c1cccc(Cc2cc(Cl)ccc2OCc2ccc(Cl)cc2F)n1` had a pIC50 of under 6.

With `O=C(NC1CC2CCC1C2)c1cccc(Cc2cc(Cl)ccc2OCc2ccc(Cl)cc2F)n1` (stereo unspecified), the pIC50 was under 6.

Take `NC(=O)c1cccc(Cc2cc(Cl)ccc2OCc2ccc(Cl)cc2F)n1`: the pIC50 is under 6.

In turn, `O=C(NS(=O)(=O)c1cc(Cl)ccc1Cl)c1cccc(Cc2cc(Cl)ccc2OCc2ccc(Cl)cc2F)n1` gave a pIC50 of under 6.

For the molecule `O=C(c1cccc(Cc2cc(Cl)ccc2OCc2ccc(Cl)cc2F)n1)N1CCCC1`, the pIC50 is under 6.

A further experiment deals with Prostaglandin E2 receptor EP4 subtype (Mus musculus, UniProt P32240). Kind of experiment: Antagonist activity at mouse EP4 receptor.
Chain of Prostaglandin E2 receptor EP4 subtype (P32240 whole entry): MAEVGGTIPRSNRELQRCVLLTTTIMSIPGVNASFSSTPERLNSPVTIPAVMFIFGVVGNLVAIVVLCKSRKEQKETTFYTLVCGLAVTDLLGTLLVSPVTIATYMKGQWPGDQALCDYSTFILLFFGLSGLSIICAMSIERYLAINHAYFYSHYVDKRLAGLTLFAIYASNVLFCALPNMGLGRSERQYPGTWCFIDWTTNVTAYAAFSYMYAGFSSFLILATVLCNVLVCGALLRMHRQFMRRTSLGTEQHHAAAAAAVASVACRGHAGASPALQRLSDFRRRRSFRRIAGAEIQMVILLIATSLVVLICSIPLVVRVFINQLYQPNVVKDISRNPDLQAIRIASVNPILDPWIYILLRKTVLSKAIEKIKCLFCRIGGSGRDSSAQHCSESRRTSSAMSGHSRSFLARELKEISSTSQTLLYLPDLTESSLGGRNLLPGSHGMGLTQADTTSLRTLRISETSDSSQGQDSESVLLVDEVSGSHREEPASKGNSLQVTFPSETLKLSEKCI
Settings: not given
In a few lines: as §1
Consider `CC(C)(C)NC(=O)c1cccc(Cc2cc(Cl)ccc2OCc2ccc(Cl)cc2F)n1`, for which the Ki (commonly the equilibrium dissociation constant of an inhibitor or competing ligand from its target) is over 1000 nM.

Molecule `CCC(C)NC(=O)c1cccc(Cc2cc(Cl)ccc2OCc2ccc(Cl)cc2F)n1` (stereo unspecified) gave a Ki of over 1000 nM.

As for `CCN(CC)C(=O)c1cccc(Cc2cc(Cl)ccc2OCc2ccc(Cl)cc2F)n1`, the Ki was over 1000 nM.

For `O=C(NC1CCC1)c1cccc(Cc2cc(Cl)ccc2OCc2ccc(Cl)cc2F)n1`, the Ki was over 1000 nM.

For `O=C(NC1CC2CCC1C2)c1cccc(Cc2cc(Cl)ccc2OCc2ccc(Cl)cc2F)n1` (stereo unspecified), the Ki is over 1000 nM.

The molecule `NC(=O)c1cccc(Cc2cc(Cl)ccc2OCc2ccc(Cl)cc2F)n1` had a Ki of over 1000 nM.

`O=C(NS(=O)(=O)c1cc(Cl)ccc1Cl)c1cccc(Cc2cc(Cl)ccc2OCc2ccc(Cl)cc2F)n1` showed a Ki of over 1000 nM.

On to `O=C(c1cccc(Cc2cc(Cl)ccc2OCc2ccc(Cl)cc2F)n1)N1CCCC1`, for which the Ki was over 1000 nM.

The next experiment addresses Prostaglandin E2 receptor EP2 subtype (Mus musculus, UniProt Q62053). Kind of experiment: Antagonist activity at mouse EP2 receptor.
Settings: not given
In a few lines:
as §1
Molecule `CC(C)(C)NC(=O)c1cccc(Cc2cc(Cl)ccc2OCc2ccc(Cl)cc2F)n1` showed a Ki of over 1000 nM.

Take `CCC(C)NC(=O)c1cccc(Cc2cc(Cl)ccc2OCc2ccc(Cl)cc2F)n1` (stereo unspecified): the Ki was over 1000 nM.

Take `CCN(CC)C(=O)c1cccc(Cc2cc(Cl)ccc2OCc2ccc(Cl)cc2F)n1`: the Ki was over 1000 nM.

As for `O=C(NC1CCC1)c1cccc(Cc2cc(Cl)ccc2OCc2ccc(Cl)cc2F)n1`, the Ki is over 1000 nM.

Molecule `O=C(NC1CC2CCC1C2)c1cccc(Cc2cc(Cl)ccc2OCc2ccc(Cl)cc2F)n1` (stereo unspecified) gave a Ki of over 1000 nM.

Take `NC(=O)c1cccc(Cc2cc(Cl)ccc2OCc2ccc(Cl)cc2F)n1`: the Ki is over 1000 nM.

In the case of `O=C(NS(=O)(=O)c1cc(Cl)ccc1Cl)c1cccc(Cc2cc(Cl)ccc2OCc2ccc(Cl)cc2F)n1`, the Ki was over 1000 nM.

The molecule `O=C(c1cccc(Cc2cc(Cl)ccc2OCc2ccc(Cl)cc2F)n1)N1CCCC1` had a Ki of over 1000 nM.

A further experiment has as its target T2, Prostaglandin E2 receptor EP3 subtype (Mus musculus, UniProt P30557).
T2 sequence (P30557 whole entry): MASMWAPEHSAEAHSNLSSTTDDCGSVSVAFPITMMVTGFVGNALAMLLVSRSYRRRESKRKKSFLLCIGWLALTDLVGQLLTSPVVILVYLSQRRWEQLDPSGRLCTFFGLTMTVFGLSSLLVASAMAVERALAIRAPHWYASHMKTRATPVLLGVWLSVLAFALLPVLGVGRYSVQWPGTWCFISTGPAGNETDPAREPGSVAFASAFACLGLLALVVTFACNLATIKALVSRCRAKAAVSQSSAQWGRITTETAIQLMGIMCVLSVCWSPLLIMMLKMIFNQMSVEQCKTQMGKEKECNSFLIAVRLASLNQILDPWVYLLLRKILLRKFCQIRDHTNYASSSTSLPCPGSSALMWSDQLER
Kind of experiment: Antagonist activity at mouse EP3 receptor.
Settings: not given
In a few lines:
as §1
Consider `CC(C)(C)NC(=O)c1cccc(Cc2cc(Cl)ccc2OCc2ccc(Cl)cc2F)n1`, for which the Ki was over 1000 nM.

Consider `CCC(C)NC(=O)c1cccc(Cc2cc(Cl)ccc2OCc2ccc(Cl)cc2F)n1` (stereo unspecified), for which the Ki is over 1000 nM.

`CCN(CC)C(=O)c1cccc(Cc2cc(Cl)ccc2OCc2ccc(Cl)cc2F)n1` showed a Ki of over 1000 nM.

Take `O=C(NC1CCC1)c1cccc(Cc2cc(Cl)ccc2OCc2ccc(Cl)cc2F)n1`: the Ki is over 1000 nM.

For `O=C(NC1CC2CCC1C2)c1cccc(Cc2cc(Cl)ccc2OCc2ccc(Cl)cc2F)n1` (stereo unspecified), the Ki is over 1000 nM.

For `NC(=O)c1cccc(Cc2cc(Cl)ccc2OCc2ccc(Cl)cc2F)n1`, the Ki was over 1000 nM.

In turn, `O=C(NS(=O)(=O)c1cc(Cl)ccc1Cl)c1cccc(Cc2cc(Cl)ccc2OCc2ccc(Cl)cc2F)n1` showed a Ki of 204 nM.

The molecule `O=C(c1cccc(Cc2cc(Cl)ccc2OCc2ccc(Cl)cc2F)n1)N1CCCC1` gave a Ki of over 1000 nM.

The next experiment addresses T3, Prostaglandin E2 receptor EP1 subtype (Mus musculus, UniProt P35375).
T3 sequence (P35375 whole entry): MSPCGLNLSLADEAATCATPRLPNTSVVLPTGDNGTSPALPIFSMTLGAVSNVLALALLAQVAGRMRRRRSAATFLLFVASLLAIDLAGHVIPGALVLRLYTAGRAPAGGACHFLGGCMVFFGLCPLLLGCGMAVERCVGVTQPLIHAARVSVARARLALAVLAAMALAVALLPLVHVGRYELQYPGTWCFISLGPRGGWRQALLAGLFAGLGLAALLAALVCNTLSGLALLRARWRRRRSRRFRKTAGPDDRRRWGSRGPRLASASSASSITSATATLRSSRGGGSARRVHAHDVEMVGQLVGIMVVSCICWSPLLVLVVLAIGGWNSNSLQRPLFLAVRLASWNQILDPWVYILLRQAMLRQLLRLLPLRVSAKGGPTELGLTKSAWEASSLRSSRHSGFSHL
Kind of experiment: Antagonist activity at mouse EP1 receptor expressed in CHOK1 cells assessed as inhibition of 17PTPGE2-induced calcium influx. Format: functional, cell-based, CHO-K1. The note with it: read-out: Kd. The procedure, abridged: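 CHOk1 cells expressing mouse EP1 were treated with six antagonist concentrations, then challenged with a concentration range of the EP1 agonist 17-phenyl-ω-trinor PGE2. pKD/KD came from transformed Schild regression of the concentration-response curves. Mean ± SEM of at least two independent experiments, each in duplicate.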
As to `CC(C)(C)NC(=O)c1cccc(Cc2cc(Cl)ccc2OCc2ccc(Cl)cc2F)n1`, the Kd turned out to be 4360 nM.

Take `CCC(C)NC(=O)c1cccc(Cc2cc(Cl)ccc2OCc2ccc(Cl)cc2F)n1` (stereo unspecified): the Kd was 1380 nM.

Turning to `CCN(CC)C(=O)c1cccc(Cc2cc(Cl)ccc2OCc2ccc(Cl)cc2F)n1`, the Kd came out at 447 nM.

In the case of `O=C(NC1CCC1)c1cccc(Cc2cc(Cl)ccc2OCc2ccc(Cl)cc2F)n1`, the Kd turned out to be 912 nM.

With `O=C(NC1CC2CCC1C2)c1cccc(Cc2cc(Cl)ccc2OCc2ccc(Cl)cc2F)n1` (stereo unspecified), the Kd was 2190 nM.

On to `NC(=O)c1cccc(Cc2cc(Cl)ccc2OCc2ccc(Cl)cc2F)n1`, for which the Kd stood at 2630 nM.

In the case of `O=C(NS(=O)(=O)c1cc(Cl)ccc1Cl)c1cccc(Cc2cc(Cl)ccc2OCc2ccc(Cl)cc2F)n1`, the Kd came to 53.7 nM.

Consider `O=C(c1cccc(Cc2cc(Cl)ccc2OCc2ccc(Cl)cc2F)n1)N1CCCC1`, for which the Kd is 15800 nM.

The experiment is the same for the next values; noted with them: read-out: pKd (converted).
As to `O=C(NS(=O)(=O)c1cc(Cl)ccc1Cl)c1cccc(Cc2cc(Cl)ccc2OCc2ccc(Cl)cc2F)n1`, the Kd was 56.2 nM.
